A short description of data set [1]: Chemical stability of the compound assessed as compound remaining after 24 hrs in PBS buffer by HPLC analysis at pH 7.4. Format: physicochemical. The following applies: read-out: Activity. Summed up:
(§1)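 Drug at 50 mg/liter initial concentration incubated 24 h at 37°C in buffered medium at pH 7.4 or 5.5. Remaining drug measured by HPLC signal disappearance; mobile phase 25 mM phosphate buffer pH 6.7 with acetonitrile (75:25).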

The nature of data set [2]: Chemical stability of the compound assessed as compound remaining after 24 hrs PBS buffer by HPLC analysis at pH 5.5. Format: physicochemical. Conditions: read-out: Activity. Summed up: as §1
For data set [3], the system named is THP-1. The data set can be described thus: Ratio of intracellular to extracellular drug level in human THP1 cells at 250 mg/L after 24 hrs. In kind it is ADME, cell-based. Conditions: thp-1, 24 h. Summed up:
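THP-1 cells incubated 24 h at 250 mg/liter extracellular drug. Cell lysates assayed microbiologically with MSSA ATCC 25923; content expressed per mg total protein. Cellular/extracellular ratio calculated assuming cell volume of 5 μl per mg protein.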

`C[C@@H](O)[C@H]1C(=O)N2C(C(=O)O)=C(SCCN=CN)C[C@H]12` [IMIPENEM ANHYDROUS]: the remaining at 24 h was determined as 39.3% in data set [1] and 30.5% in data set [2]. For the same compound, in data set [3], the Ratio is recorded as 0.05.
For `C[C@@H](O)[C@H]1C(=O)N2C(C(=O)O)=C(S[C@@H]3CN[C@H](C(=O)N(C)C)C3)[C@H](C)[C@H]12` [MEROPENEM], the remaining at 24 h was 49.3% in data set [1] and 40.3% in data set [2]. Also, in data set [3], the Ratio is given as 0.2.
For `Cc1onc(-c2ccccc2)c1C(=O)N[C@@H]1C(=O)N2[C@@H]1SC(C)(C)[C@@H]2C(=O)O` [OXACILLIN], in that order: 94.2%, 91.8% and 0.2.

Values taken from ChEMBL document CHEMBL1649111, “Restoration of susceptibility of intracellular methicillin-resistant Staphylococcus aureus to beta-lactams: comparison of strains, cells, and antibiotics” (Antimicrob Agents Chemother, 2008).
